# Data published in ChEMBL document CHEMBL4257556, “Novel 1,3,4-thiadiazole-chalcone hybrids containing catechol moiety: synthesis, antioxidant activity, cytotoxicity and DNA interaction studies” (Medchemcomm, 2018).
# Active and inactive are the calls of the source. The calls are words filed in the database; no cut-off is given here.
# Key:
# HL-60 = assay: Cytotoxicity against human HL60 cells assessed as decrease in cell survival after 72 hrs by MTT assay; type: functional, cell-based; details: HL-60, 72 h
# Outline: (§1)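 HeLa (2000/well), A549 and MRC-5 (5000/well) seeded 20 h before treatment; HL-60 (7000/well) 2 h before. Five concentrations (6.25–100 μM or 3.125–50 μM) from 5 mM DMSO stocks, final DMSO ≤1%, 72 h; survival by MTT. Cisplatin positive control; three independent experiments in triplicate.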
# A549 = assay: Cytotoxicity against human A549 cells assessed as decrease in cell survival after 72 hrs by MTT assay; type: functional, cell-based; details: A549, 72 h; outline: as §1
# HeLa [1] = assay: Cytotoxicity against human HeLa cells assessed as decrease in cell survival after 72 hrs by MTT assay; type: functional, cell-based; outline: as §1
# MRC5 [2] = assay: Cytotoxicity against human MRC5 cells assessed as decrease in cell survival after 72 hrs by MTT assay; type: cell-based; details: MRC5, 72 h; outline: as §1
# [3] = Antioxidant activity assessed as DPPH free radical scavenging activity after 30 mins; type: functional
# Outline: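 DPPH (0.05 mM in methanol) mixed with equal volume of compound (DMSO solution diluted in methanol), kept in dark at room temperature 30 min; absorbance at 517 nm, methanol control, ascorbic acid positive control. IC50 = concentration giving 50% of maximum scavenging; mean ± SD of independent triplicate experiments.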
# HeLa [4] = assay: Cell cycle arrest in human HeLa cells assessed as accumulation at sub-G1 phase at IC50 and 2 times IC50 after 24 hrs by propidium iodide staining-based flow cytometric method; type: functional
# Outline: (§2)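 HeLa cells treated 24 h at IC50 or 2×IC50 (from 72 h assay), fixed in 70% ethanol, stored at –20 °C ≥1 week, RNase A 30 min 37 °C, propidium iodide stained; flow cytometry, 10 000 gated events. Mean ± SD of three independent experiments; one-way ANOVA with Dunnett's post-test, p < 0.05.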
# Calf thymus DNA [5] = assay: Displacement of Hoechst 33258 from calf thymus DNA assessed as quenching constant by fluorescence spectrophotometric analysis; type: nucleic-acid assay; details: Bos taurus
# Outline: (§3)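 CT-DNA 100 μM (per phosphate) in 40 mM bicarbonate pH 8.4 pretreated 20 min with Hoechst 33258 (28 μM final), then compound added stepwise. Excitation 350 nm, emission 390–550 nm, read at 444 nm, 10 nm slits; H–DNA as control. Quenching constant K by Stern–Volmer, I0/I versus r = [compound]/[DNA]; triplicate.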
# MRC5 [6] = assay: Induction of DNA damage in human MRC5 cells assessed as formation of DNA breaks at 25 uM after 24 hrs by comet assay relative to control; type: functional
# Outline: (§4)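 MRC-5 cells exposed 24 h to 3.125–25 μM compound; DNA damage scored as % tail DNA (tail intensity) by comet assay. PBS negative control; H2O2 50 μM 5 min in-gel positive control. Triplicate, repeated twice; mean ± SD.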
# HeLa [7] = assay: Downregulation of miR-155 expression in human HeLa cells at 10 uM after 24 hrs by RT-qPCR method; type: functional, cell-based
# HeLa [8] = assay: Downregulation of TIMP3 gene expression in human HeLa cells at 10 uM after 24 hrs by RT-qPCR method; type: functional, cell-based
# HeLa [9] = assay: Upregulation of miR-206 expression in human HeLa cells at 10 uM after 24 hrs by RT-qPCR method; type: functional, cell-based
# HeLa [10] = assay: Downregulation of miR-133b expression in human HeLa cells at 10 uM after 24 hrs by RT-qPCR method; type: functional, cell-based
# Calf thymus DNA [11] = assay: Binding affinity to calf thymus DNA assessed as hypochromism at 10 to 20 uM after 90 mins by UV/visible spectrophotometric analysis; type: nucleic-acid assay; details: Bos taurus
# Outline: (§5)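 CT-DNA stock in 10 mM Tris-HCl pH 7.9 (A260/A280 1.89–2.01; concentration from ε260 6600 M–1 cm–1). Compound (10, 20 or 40 μM) plus CT-DNA (95 μM) in 40 mM bicarbonate pH 8.4, 37 °C 90 min; spectra 200–800 nm. Hyper/hypochromism at 259 nm from bound versus summed free compound and DNA extinction; triplicate.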
# MRC5 [12] = assay: Induction of DNA damage in human MRC5 cells assessed as formation of DNA breaks after 24 hrs by comet assay; type: functional, cell-based; outline: as §4
# HeLa [13] = assay: Downregulation of MMP2 gene expression in human HeLa cells at 10 uM after 24 hrs by RT-qPCR method; type: functional, cell-based
# DNA [14] = assay: Reversal of Fe2+-induced Escherichia coli pUC19 DNA cleavage at 1:2 compound to Fe2+ mole ratio after 90 mins by agarose gel electrophoresis method; type: functional
# Outline: (§6)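 Compound (4 μL of 2 mM) preincubated with FeSO4 (1 or 2 μL of 8 mM; compound:Fe 1:1 or 1:2) in bicarbonate buffer 60 min at 37 °C, then pUC19 added for another 90 min; products resolved on 1% agarose gel, ethidium bromide stained.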
# HeLa [15] = assay: Cell cycle arrest in human HeLa cells assessed as accumulation at sub-G1 phase at 2 times IC50 after 24 hrs in presence of caspase-8 inhibitor Z-IETD-FMK by propidium iodide-staining based flow cytometric method; type: functional
# Outline: (§7)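 HeLa cells pretreated 2 h with 40 μM peptide caspase inhibitor (Z-DEVD-FMK caspase-3, Z-IETD-FMK caspase-8 or Z-LEHD-FMK caspase-9), then exposed to 2×IC50 compound; subG1 fraction by propidium iodide flow cytometry, compared with samples lacking inhibitor.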
# HeLa [16] = assay: Upregulation of MMP9 gene expression in human HeLa cells at 10 uM after 24 hrs by RT-qPCR method; type: functional, cell-based
# EA.hy 926 = assay: Antiangiogenic activity in human EAhy926 cells assessed as inhibition of tubular structures formation at IC20 after 20 hrs by inverted phase-contrast microscopic method; type: functional, cell-based
# Calf thymus DNA [17] = assay: Binding affinity to calf thymus DNA after 90 mins by spectroscopic titration method; type: nucleic-acid assay; details: Bos taurus
# Outline: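 Compound fixed at 40 μM titrated with CT-DNA (2.2–13 × 10–5 M) in 40 mM bicarbonate pH 8.4 after 90 min at 37 °C; absorbance at 259 nm per DNA level. Kb from slope/intercept ratio of [DNA]/(εa–εf) versus [DNA] plot; triplicate assays.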
# DNA [18] = assay: Reversal of Fe2+-induced Escherichia coli pUC19 DNA cleavage at 1:1 compound to Fe2+ mole ratio after 90 mins by agarose gel electrophoresis method; type: functional; outline: as §6
# Calf thymus DNA [19] = assay: Displacement of Hoechst 33258 from calf thymus DNA assessed as fluorescence intensity of compound-DNA complex at 22 uM by fluorescence spectrophotometric analysis relative to control; type: nucleic-acid assay; details: Bos taurus; outline: as §3
# HeLa [20] = assay: Downregulation of VEGFA gene expression in human HeLa cells at 10 uM after 24 hrs by RT-qPCR method; type: functional, cell-based
# Calf thymus DNA [21] = assay: Binding affinity to calf thymus DNA at 10 to 40 uM after 90 mins by UV/visible spectrophotometric analysis; type: nucleic-acid assay; details: Bos taurus; outline: as §5
# HeLa [22] = assay: Cell cycle arrest in human HeLa cells assessed as accumulation at sub-G1 phase at 2 times IC50 after 24 hrs in presence of caspase-9 inhibitor Z-LEHD-FMK by propidium iodide-staining based flow cytometric method; type: functional; outline: as §7
# HeLa [23] = assay: Prooxidant activity in human HeLa cells assessed as increase in H2O2-induced reactive oxygen species at 10 uM preincubated for 24 hrs followed by H2O2 addition and measured after 30 mins by dichlorofluorescein dye-based flow cytometric method; type: functional, cell-based
# Outline: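 HeLa cells pretreated 24 h with 10 μM compound, washed, loaded with 30 μM DCFH-DA in PBS 45 min at 37 °C. One portion read directly (endogenous ROS); other portion exposed to 10 mM H2O2 30 min at 37 °C. DCF green fluorescence by flow cytometry, 20 000 events per sample; mean ± SD of two independent experiments.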
# DNA [24] = assay: Induction of Escherichia coli pUC19 DNA cleavage after 90 mins by agarose gel electrophoresis method; type: nucleic-acid assay
# Outline: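 Plasmid pUC19 (from E. coli XL1 blue; 460 ng, 12 nM) incubated with compound (0.05–0.4 mM; from 2 mM DMSO stock) in 20 μL 40 mM bicarbonate pH 8.4 at 37 °C for 90 min; 1% agarose gel in TAE at 80 V, ethidium bromide staining, UV at 312 nm; supercoiled/nicked/linear forms scored.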
# HeLa [25] = assay: Cell cycle arrest in human HeLa cells assessed as accumulation at sub-G1 phase at 2 times IC50 after 24 hrs in presence of caspase-3 inhibitor Z-DEVD-FMK by propidium iodide-staining based flow cytometric method; type: functional; outline: as §7
# HeLa [26] = assay: Downregulation of miR-21 expression in human HeLa cells at 10 uM after 24 hrs by RT-qPCR method; type: functional, cell-based
# HeLa [27] = assay: Cell cycle arrest in human HeLa cells assessed as accumulation at G2/M phase at 2 times IC50 after 24 hrs by propidium iodide staining-based flow cytometric method; type: functional; outline: as §2
smiles,measurement,setting,value
O=C(/C=C/c1ccc(C(=O)Nc2nnc(-c3ccc(O)c(O)c3)s2)cc1)c1ccc(Br)cc1,IC50,HL-60,9.74 µM
same,IC50,A549,87.7 µM
same,IC50,HeLa [1],40.2 µM
same,IC50,MRC5 [2],38.2 µM
same,IC50,[3],18 µM
O=C1O[C@H]([C@@H](O)CO)C(O)=C1O [ASCORBIC ACID],IC50,[3],20.2 µM
COc1ccccc1C(=O)C=Cc1ccc(C(=O)Nc2nnc(-c3ccc(O)c(O)c3)s2)cc1,IC50,HL-60,12 µM
same,IC50,A549,50.2 µM
same,IC50,HeLa [1],10.2 µM
same,IC50,MRC5 [2],48 µM
same,IC50,[3],9.76 µM
Cc1ccc(C(=O)/C=C/c2ccc(C(=O)Nc3nnc(-c4ccc(O)c(O)c4)s3)cc2)cc1,IC50,HL-60,8.44 µM
same,IC50,A549,26.4 µM
same,IC50,HeLa [1],11.2 µM
same,IC50,MRC5 [2],33.7 µM
same,IC50,[3],11.8 µM
O=C(/C=C/c1ccc(C(=O)Nc2nnc(-c3ccc(O)c(O)c3)s2)cc1)c1ccc(F)cc1,IC50,HL-60,10.6 µM
same,IC50,A549,89.3 µM
same,IC50,HeLa [1],17.8 µM
same,IC50,MRC5 [2],45.8 µM
same,IC50,[3],17.8 µM
O=C(/C=C/c1ccc(C(=O)Nc2nnc(-c3ccc(O)c(O)c3)s2)cc1)c1ccc([N+](=O)[O-])cc1,IC50,HL-60,11.2 µM
same,IC50,A549,128 µM
same,IC50,HeLa [1],54.8 µM
same,IC50,MRC5 [2],39.4 µM
same,IC50,[3],14 µM
O=C(Nc1nnc(-c2ccc(O)c(O)c2)s1)c1ccc(C=CC(=O)c2ccccc2F)cc1,IC50,HL-60,8.88 µM
same,IC50,A549,46.9 µM
same,IC50,HeLa [1],11.1 µM
same,IC50,MRC5 [2],39.6 µM
same,IC50,[3],13.9 µM
COc1cccc(C(=O)/C=C/c2ccc(C(=O)Nc3nnc(-c4ccc(O)c(O)c4)s3)cc2)c1,IC50,HL-60,9.92 µM
same,Activity,HeLa [4],Active
same,K,Calf thymus DNA [5],3.95
same,Activity,MRC5 [6],20%
same,Activity,HeLa [7],Active
same,Activity,HeLa [8],Active
same,Activity,HeLa [9],Active
same,Activity,HeLa [10],Active
same,Activity,Calf thymus DNA [11],2.4%
same,Activity,MRC5 [12],Dose-dependent effect
same,IC50,A549,92.1 µM
same,Activity,HeLa [13],Active
same,Activity,DNA [14],Active
same,Activity,HeLa [15],inactive
same,IC50,HeLa [1],9.98 µM
same,Activity,HeLa [16],Active
same,inhibition,EA.hy 926,Active
same,IC50,MRC5 [2],42.5 µM
same,Kb,Calf thymus DNA [17],0.71 ×10³ /M
same,Activity,DNA [18],Active
same,Activity,Calf thymus DNA [19],55%
same,Activity,HeLa [20],Active
same,Activity,Calf thymus DNA [21],Active
same,Activity,HeLa [22],inactive
same,Activity,HeLa [23],Active
same,IC50,[3],10.3 µM
same,Activity,DNA [24],inactive
same,Activity,HeLa [25],inactive
same,Activity,HeLa [26],inactive
same,Activity,HeLa [27],Active
O=C(Nc1nnc(-c2ccc(O)c(O)c2)s1)c1ccc(/C=C/C(=O)c2cccc3cc4ccccc4cc23)cc1,IC50,HL-60,6.92 µM
same,IC50,A549,23.2 µM
same,IC50,HeLa [1],11 µM
same,IC50,MRC5 [2],21.2 µM
same,IC50,[3],13.5 µM
Cc1ccccc1C(=O)C=Cc1ccc(C(=O)Nc2nnc(-c3ccc(O)c(O)c3)s2)cc1,IC50,HL-60,7.62 µM
same,IC50,A549,21.8 µM
same,IC50,HeLa [1],9.12 µM
same,IC50,MRC5 [2],18.6 µM
same,IC50,[3],11.7 µM
COc1ccc(C(=O)/C=C/c2ccc(C(=O)Nc3nnc(-c4ccc(O)c(O)c4)s3)cc2)cc1,IC50,HL-60,16.4 µM
same,IC50,A549,89.1 µM
same,IC50,HeLa [1],57.6 µM
same,IC50,MRC5 [2],81.3 µM
same,IC50,[3],17.9 µM
